Measurements from publication PMC6195466 (Cell chemical biology, 2018).
Read-outs that look alike come from different tables or passages of the source.

What was measured:
nuclear NF-κB = type: cell-based, human; conditions: concentration of 500 nM, THP-1 cells, R848 1 μg/mL, Figure S2
Method in brief: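 THP-1 cells were seeded at 2 × 10^6 cells/well and differentiated with PMA (100 ng/mL) for 24 h at 37 °C, 5% CO2. Medium was switched to unsupplemented RPMI, then R848 (1 μg/mL) plus test compound was added for 2 h. Nuclear fractions were extracted and quantified by BCA, run on 10% SDS-PAGE and blotted. Probed with anti-p65 (1:1000), then HRP anti-rabbit (1:10000), chemiluminescence. Lamin A/C was the nuclear control.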

TLR7 = target: T1, TLR7 (Homo sapiens, UniProt Q9NYK1); assay: TLR selectivity assay; type: cell-based; conditions: HEK-Blue hTLR7 cells, R848 1 μg/mL
T1 sequence (Q9NYK1 27-1049): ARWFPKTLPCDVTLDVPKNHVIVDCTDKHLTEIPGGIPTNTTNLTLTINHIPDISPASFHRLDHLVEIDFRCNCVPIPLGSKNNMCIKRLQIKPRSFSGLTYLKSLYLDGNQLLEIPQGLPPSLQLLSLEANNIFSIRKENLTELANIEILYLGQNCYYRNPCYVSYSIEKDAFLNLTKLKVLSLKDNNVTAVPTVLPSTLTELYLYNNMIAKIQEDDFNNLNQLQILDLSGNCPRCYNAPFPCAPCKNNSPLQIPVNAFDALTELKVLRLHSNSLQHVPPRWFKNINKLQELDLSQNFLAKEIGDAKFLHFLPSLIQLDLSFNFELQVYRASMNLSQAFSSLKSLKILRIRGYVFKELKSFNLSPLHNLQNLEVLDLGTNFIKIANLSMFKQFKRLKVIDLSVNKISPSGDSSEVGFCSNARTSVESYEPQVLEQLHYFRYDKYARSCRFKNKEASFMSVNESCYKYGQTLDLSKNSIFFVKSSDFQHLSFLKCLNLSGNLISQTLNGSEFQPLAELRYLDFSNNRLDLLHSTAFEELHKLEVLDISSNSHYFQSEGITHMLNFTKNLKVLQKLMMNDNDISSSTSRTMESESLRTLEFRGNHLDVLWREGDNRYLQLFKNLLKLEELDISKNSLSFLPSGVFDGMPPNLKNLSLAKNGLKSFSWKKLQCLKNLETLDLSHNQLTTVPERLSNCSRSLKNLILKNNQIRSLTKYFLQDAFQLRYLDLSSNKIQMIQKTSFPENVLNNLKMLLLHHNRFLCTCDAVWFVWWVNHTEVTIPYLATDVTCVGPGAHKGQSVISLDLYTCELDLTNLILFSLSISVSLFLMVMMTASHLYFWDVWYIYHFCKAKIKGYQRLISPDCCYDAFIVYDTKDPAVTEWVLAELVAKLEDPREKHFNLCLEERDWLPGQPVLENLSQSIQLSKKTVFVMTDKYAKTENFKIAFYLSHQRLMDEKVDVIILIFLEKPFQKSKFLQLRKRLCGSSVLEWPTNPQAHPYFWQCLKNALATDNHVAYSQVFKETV
Method in brief: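 HEK-Blue hTLR7 cells were seeded at 7.5 × 10^4 cells/well in DMEM with 10% heat-inactivated FBS. Cells received R848 (1 μg/mL) with varied test-compound concentrations for 24 h at 37 °C, 5% CO2. Supernatant SEAP was developed with Quanti-Blue (30 min–1 h, 37 °C) and read at 620 nm. Normalised with R848-only as 100% and untreated as 0% activation. Three biological replicates, each in triplicate.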

mouse TLR9 = target: T2, mouse TLR9 (Mus musculus, UniProt Q9EQU3); assay: IL-12p40 production in splenocytes from hTLR8tg/TLR7-KO mice, TLR9 agonist 1018; type: cell-based; conditions: 1018 7.1 ug/mL
T2 sequence (Q9EQU3 26-1032): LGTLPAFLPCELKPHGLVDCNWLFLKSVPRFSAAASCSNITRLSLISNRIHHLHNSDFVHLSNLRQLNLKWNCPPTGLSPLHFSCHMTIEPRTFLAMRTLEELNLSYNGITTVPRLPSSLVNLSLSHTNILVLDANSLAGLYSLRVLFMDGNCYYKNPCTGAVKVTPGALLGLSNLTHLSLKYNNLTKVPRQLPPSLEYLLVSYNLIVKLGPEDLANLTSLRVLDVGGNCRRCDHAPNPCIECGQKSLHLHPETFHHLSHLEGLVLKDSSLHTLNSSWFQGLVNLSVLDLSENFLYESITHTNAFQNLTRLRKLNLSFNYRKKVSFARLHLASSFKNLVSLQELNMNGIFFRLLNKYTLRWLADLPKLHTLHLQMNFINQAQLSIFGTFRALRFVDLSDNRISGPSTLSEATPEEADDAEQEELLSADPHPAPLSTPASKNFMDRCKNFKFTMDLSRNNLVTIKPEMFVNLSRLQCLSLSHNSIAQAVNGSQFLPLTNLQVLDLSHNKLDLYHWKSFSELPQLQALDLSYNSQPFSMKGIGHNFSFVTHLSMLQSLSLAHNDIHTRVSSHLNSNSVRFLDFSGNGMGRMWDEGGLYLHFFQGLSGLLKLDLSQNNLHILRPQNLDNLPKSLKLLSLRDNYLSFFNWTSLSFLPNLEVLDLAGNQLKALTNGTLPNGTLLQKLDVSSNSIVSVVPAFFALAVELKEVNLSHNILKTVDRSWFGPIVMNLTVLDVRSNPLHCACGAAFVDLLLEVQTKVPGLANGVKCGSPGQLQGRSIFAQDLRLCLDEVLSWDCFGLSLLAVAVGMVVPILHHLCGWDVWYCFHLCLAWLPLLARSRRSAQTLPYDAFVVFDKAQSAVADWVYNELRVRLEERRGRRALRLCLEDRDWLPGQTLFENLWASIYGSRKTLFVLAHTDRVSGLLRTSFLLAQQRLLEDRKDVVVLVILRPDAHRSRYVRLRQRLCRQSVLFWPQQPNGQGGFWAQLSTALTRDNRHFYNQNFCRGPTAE
Method in brief: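 Splenocytes from female […] mice carrying a human TLR8 transgene, prepared by straining and red-cell lysis. Incubated with a dilution series of test compound plus a constant amount of CpG phosphorothioate DNA oligonucleotide 1018 (TLR9 agonist) for 48 h. IL-12p40 measured in culture supernatants. Curves come from a single spleen.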

ectodomain of human TLR8 = conditions: read-out: dissociation constant (Kd), et al., cited from earlier work

COc1ccc2c(-c3ccc(O)c(C)c3)ccnc2c1 [CU-CPT9a]
reduction of nuclear NF-κB (nuclear NF-κB): significant reduction | effect on TLR7 (TLR7): not affected below ~μM concentration | activity against mouse TLR9 (mouse TLR9): no activity

Cc1cc(-c2ccnc3cc(O)ccc23)ccc1O [CU-CPT9b]
effect on TLR7 (TLR7): not affected below ~μM concentration | Kd (ectodomain of human TLR8; ITC, ectodomain of human TLR8, ref Zhang, 2018): 0.021 µM | activity against mouse TLR9 (mouse TLR9): no activity

CCOCc1nc2c(N)nc3ccccc3c2n1CC(C)(C)O [R848, reference compound]
Kd (ectodomain of human TLR8; TLR8 and R848, ref Tanji, 2015): 0.2 µM
